Measured values from ChEMBL document CHEMBL1944532, “Synthesis and evaluation of anticancer activity of some novel 6-aryl-2-(p-sulfamylphenyl)-pyridazin-3(2H)-ones” (Eur J Med Chem, 2012).
The source made the active and inactive calls. No cut-off for these calls is given here.

What was measured:
[1] = test system: HT-29; assay: Cytotoxicity against human HT-29 cells after 48 hrs by SRB assay; format: functional; conditions: HT-29, 48 h
How it was run: (§1)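 NCI ~60-line panel in RPMI-1640 with 5% fetal calf serum and 2 mM L-glutamine, pre-incubated 24 h. Compound in DMSO tested at five 10-fold concentrations (10^-4 to 10^-8 M) with 48 h continuous exposure. Growth measured by sulforhodamine B protein assay. GI50 (50% net growth inhibition), TGI (total inhibition) and LC50 (50% net cell death) derived from dose-response.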

[2] = test system: KM12; assay: Cytotoxicity against human KM12 cells assessed as cell growth at 10 uM after 48 hrs by SRB assay; format: functional; conditions: KM12, 48 h, read-out: Activity
How it was run: (§2)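 NCI primary single-dose screen at 10^-5 M against the full panel of about 60 human tumor cell lines. Cells were in RPMI-1640 with 5% fetal calf serum and 2 mM L-glutamine and preincubated 24 h. Compound was given in DMSO with 48 h exposure. Growth was estimated by sulforhodamine B protein assay.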

[3] = test system: HT-29; assay: Cytotoxicity against human HT-29 cells assessed as cell growth at 10 uM after 48 hrs by SRB assay; format: functional; conditions: HT-29, 48 h, read-out: Activity
How it was run: (§3)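 NCI primary single-dose screen at 10^-5 M against the ~60 human tumour cell line panel. Cells grown in RPMI-1640 with 5% fetal calf serum and 2 mM L-glutamine and pre-incubated 24 h before compound addition. Compound added from DMSO solution with 48 h exposure. Growth read by sulforhodamine B protein staining.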

[4] = test system: SN12C; assay: Cytotoxicity against human SN12C cells assessed as cell growth at 10 uM after 48 hrs by SRB assay; format: functional; conditions: read-out: Activity
How it was run: (§4)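 NCI primary one-dose screen at 10^-5 M against the full panel of about 60 human tumour cell lines, run to the NCI Drug Evaluation Branch protocol.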

[5] = test system: UACC-257; assay: Cytotoxicity against human UACC257 cells assessed as cell growth at 10 uM after 48 hrs by SRB assay; format: functional; conditions: UACC-257, 48 h, read-out: Activity; how it was run: as §4
[6] = test system: DU-145; assay: Cytotoxicity against human DU145 cells assessed as cell growth at 10 uM after 48 hrs by SRB assay; format: functional; conditions: DU-145, 48 h, read-out: Activity; how it was run: as §3
[7] = test system: OVCAR-3; assay: Antitumor activity against human OVCAR3 cells implanted in mouse dosed qd for 4 days by formazan dye-based hollow fiber assay; format: functional, organism-based
How it was run: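 Cells grown inside polyvinylidene fluoride hollow fibers; each line implanted into both intraperitoneal and subcutaneous compartments in mice. Compound given ip at two doses on a QD x 4 schedule. Fibers then recovered and viable cell mass measured by formazan dye conversion. Scored 2 per dose giving ≥50% reduction in viable cell mass (%T/C 50).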

[8] = test system: MOLT-4; assay: Cytotoxicity against human MOLT4 cells after 48 hrs by SRB assay; format: functional; conditions: MOLT-4, 48 h
How it was run: (§5)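 NCI five-dose screen on the ~60-line human tumor panel. Cells grown in RPMI-1640 with 5% fetal calf serum and 2 mM L-glutamine, seeded at line-dependent density and preincubated 24 h. Compound added from DMSO at 10-fold dilutions from 10^-4 to 10^-8 M, continuous exposure 48 h. Growth read by sulforhodamine B protein stain. GI50, TGI and LC50 derived per line.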

[9] = test system: MDA-MB-435; assay: Cytotoxicity against human MDA-MB-435 cells assessed as cell growth at 10 uM after 48 hrs by SRB assay; format: functional; conditions: MDA-MB-435, 48 h, read-out: Activity; how it was run: as §2
[10] = test system: NCI/ADR-RES; assay: Cytotoxicity against human NCI/ADR-RES cells assessed as cell growth at 10 uM after 48 hrs by SRB assay; format: functional; conditions: read-out: Activity; how it was run: as §2
[11] = test system: CAKI-1; assay: Cytotoxicity against human Caki1 cells after 48 hrs by SRB assay; format: functional; conditions: CAKI-1, 48 h; how it was run: as §1
[12] = test system: UACC-62; assay: Cytotoxicity against human UACC62 cells assessed as cell growth at 10 uM after 48 hrs by SRB assay; format: functional; conditions: UACC-62, 48 h, read-out: Activity; how it was run: as §4
[13] = test system: RPMI-8226; assay: Cytotoxicity against human RPMI8226 cells assessed as cell growth at 10 uM after 48 hrs by SRB assay; format: functional; conditions: RPMI-8226, 48 h, read-out: Activity; how it was run: as §2
[14] = test system: Malme-3M; assay: Cytotoxicity against human MALME-3M cells after 48 hrs by SRB assay; format: functional; how it was run: as §5
[15] = test system: ACHN; assay: Cytotoxicity against human ACHN cells assessed as cell growth at 10 uM after 48 hrs by SRB assay; format: functional; conditions: read-out: Activity; how it was run: as §3
[16] = test system: TK-10; assay: Cytotoxicity against human TK10 cells after 48 hrs by SRB assay; format: functional; conditions: TK-10, 48 h
How it was run: (§6)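 NCI 60-cell-line five-dose screen. Cells were grown in 1640 medium with 5% fetal calf serum and 2 mM L-glutamine, with inoculum density set by cell line, and pre-incubated 24 h. Compound in DMSO was added at 10^-4 to 10^-8 M (10-fold steps) with 48 h continuous exposure. Growth was read by SRB protein assay, and GI50, TGI and LC50 were derived from dose-response.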

[17] = test system: SK-MEL-2; assay: Cytotoxicity against human SK-MEL-2 cells after 48 hrs by SRB assay; format: functional; conditions: SK-MEL-2, 48 h; how it was run: as §5
[18] = test system: HCC 2998; assay: Cytotoxicity against human HCC2998 cells after 48 hrs by SRB assay; format: functional; conditions: HCC 2998, 48 h; how it was run: as §1
[19] = test system: HCT-116; assay: Cytotoxicity against human HCT116 cells assessed as cell growth at 10 uM after 48 hrs by SRB assay; format: functional; conditions: HCT-116, 48 h, read-out: Activity; how it was run: as §3
[20] = test system: NCI/ADR-RES; assay: Cytotoxicity against human NCI/ADR-RES cells after 48 hrs by SRB assay; format: functional; how it was run: as §5
[21] = test system: NCI-H460; assay: Cytotoxicity against human NCI-H460 cells after 48 hrs by SRB assay; format: functional; conditions: NCI-H460, 48 h; how it was run: as §5
[22] = test system: OVCAR-8; assay: Cytotoxicity against human OVCAR8 cells assessed as cell growth at 10 uM after 48 hrs by SRB assay; format: functional; conditions: OVCAR-8, 48 h, read-out: Activity; how it was run: as §2
[23] = test system: SNB-19; assay: Cytotoxicity against human SNB19 cells after 48 hrs by SRB assay; format: functional; conditions: SNB-19, 48 h; how it was run: as §6
[24] = test system: RXF 393; assay: Cytotoxicity against human RXF393 cells assessed as cell growth at 10 uM after 48 hrs by SRB assay; format: functional; conditions: RXF 393, 48 h, read-out: Activity; how it was run: as §2

Structure (SMILES): CCc1ccc(-c2ccc(=O)n(-c3ccc(S(N)(=O)=O)cc3)n2)cc1
- LC50 [1]: > 100 µM
- GI50 ([1]; read-out: GI50): 0.436 µM
- GI50 ([1]; read-out: pGI50 (converted)): 0.437 µM
- TGI ([1]; read-out: pTGI): > 100 µM
- growth at 10 µM [2]: 13.6%
- growth at 10 µM [3]: 11.8%
- growth at 10 µM [4]: 58.4%
- growth at 10 µM [5]: 22.3%
- growth at 10 µM [6]: 59.6%
- Activity [7]: inactive
- LC50 [8]: > 100 µM
- GI50 ([8]; read-out: GI50): 0.573 µM
- GI50 ([8]; read-out: pGI50 (converted)): 0.575 µM
- TGI ([8]; read-out: pTGI): > 100 µM
- growth at 10 µM [9]: -17.9%
- growth at 10 µM [10]: 1%
- LC50 (concentration causing 50% net cell death) [11]: > 100 µM
- GI50 ([11]; read-out: GI50): 2.73 µM
- GI50 ([11]; read-out: pGI50 (converted)): 2.75 µM
- TGI ([11]; read-out: pTGI): > 100 µM
- growth at 10 µM [12]: 38.5%
- growth at 10 µM [13]: -29.9%
- LC50 [14]: 75.9 µM
- GI50 ([14]; read-out: GI50): 0.188 µM
- GI50 ([14]; read-out: pGI50 (converted)): 0.186 µM
- TGI ([14]; read-out: pTGI (converted)): 16.2 µM
- growth at 10 µM [15]: 60.3%
- LC50 [16]: 77.6 µM
- GI50 ([16]; read-out: GI50): 10.8 µM
- GI50 ([16]; read-out: pGI50 (converted)): 11 µM
- TGI ([16]; read-out: pTGI (converted)): 28.8 µM
- LC50 [17]: > 100 µM
- GI50 ([17]; read-out: GI50): 10.7 µM
- GI50 ([17]; read-out: pGI50 (converted)): 10.7 µM
- TGI ([17]; read-out: pTGI (converted)): 72.4 µM
- LC50 [18]: > 100 µM
- GI50 ([18]; read-out: GI50): 2.62 µM
- GI50 ([18]; read-out: pGI50 (converted)): 2.63 µM
- TGI ([18]; read-out: pTGI): > 100 µM
- growth at 10 µM [19]: 16.8%
- LC50 [20]: > 100 µM
- GI50 ([20]; read-out: GI50): 0.314 µM
- GI50 ([20]; read-out: pGI50 (converted)): 0.316 µM
- TGI ([20]; read-out: pTGI (converted)): 12.9 µM
- LC50 [21]: 63.1 µM
- GI50 ([21]; read-out: GI50): 0.438 µM
- GI50 ([21]; read-out: pGI50 (converted)): 0.437 µM
- TGI ([21]; read-out: pTGI (converted)): 4.47 µM
- growth at 10 µM [22]: 51.2%
- LC50 [23]: > 100 µM
- GI50 ([23]; read-out: GI50): 4.41 µM
- GI50 ([23]; read-out: pGI50 (converted)): 4.37 µM
- TGI ([23]; read-out: pTGI (converted)): 36.3 µM
- growth at 10 µM [24]: -31.8%
